Measurements taken from ChEMBL document CHEMBL1132214, “Synthesis, mode of action, and biological activities of rebeccamycin bromo derivatives” (J Med Chem, 1999).
Converted amounts (≈) assume the structure as drawn.

How the values were obtained:
P388 [1] = assay: (§1) Ratio of IC50 of p388 and p388CPT5 cell lines; format: functional, Mus musculus
How it was run: (§2)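 Murine P388 leukaemia cells and camptothecin-resistant P388CPT5 cells were exposed to graded drug concentrations for 96 h at 37 °C. Viability was read by neutral red staining and the 50% growth-inhibitory concentration (IC50) taken for each line. The resistance ratio is IC50(P388CPT5)/IC50(P388).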

CEM-SS [2] = assay: Selective Index of against HIV -I Lai infected CEM-SS cells.; format: functional, Homo sapiens
How it was run: (§3)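 CEM-SS cells kept at 37 °C, 5% CO2 in RPMI 1640 with 10% decomplemented FBS, infected with HIV-1 Lai. Antiviral IC50 from reverse transcriptase activity of virus particles released into the medium. Cytotoxicity (CC50) measured in parallel. Selectivity index = CC50/IC50.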

P388 [3] = assay: Compound was tested for drug bound to whole cells (P388 leukemia) before centrifugation at 320 nm.; format: functional, Mus musculus
How it was run: (§4)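 Exponentially growing P388 cells (1.5 × 10^6 per mL) incubated with drug, usually 100 µM, for 30 min at 37 °C. Excitation 320 nm, emission 400–600 nm. Whole-cell spectrum read before centrifugation. Pellet spectrum read after one HBSS wash and resuspension in drug-free buffer. Intensities expressed relative to free rebeccamycin; fraction change is whole-cell versus free drug.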

P388 [4] = assay: Fraction change in percent is observed.; format: functional, Mus musculus; how it was run: as §4
P388 [5] = assay: Compound was tested for drug bound to cell pellet (P388 leukemia) after centrifugation at 320 nm.; format: functional, Mus musculus; how it was run: as §4
[6] = as §1; format: functional; how it was run: as §2
P388CPT5 = assay: In vitro inhibitory concentration against murine P388CPT5 leukemia cell proliferation; format: functional, cell-based; conditions: Mus musculus
How it was run: (§5)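 Murine P388 leukemia cells, or the camptothecin-resistant P388CPT5 subline, exposed 96 h at 37 °C to a range of drug concentrations. Viability scored by neutral red staining. IC50 taken as the concentration giving 50% growth inhibition.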

[7] = target: T1, DNA topoisomerase 1 (Mus musculus) (UniProt Q04750)
T1 sequence (whole entry): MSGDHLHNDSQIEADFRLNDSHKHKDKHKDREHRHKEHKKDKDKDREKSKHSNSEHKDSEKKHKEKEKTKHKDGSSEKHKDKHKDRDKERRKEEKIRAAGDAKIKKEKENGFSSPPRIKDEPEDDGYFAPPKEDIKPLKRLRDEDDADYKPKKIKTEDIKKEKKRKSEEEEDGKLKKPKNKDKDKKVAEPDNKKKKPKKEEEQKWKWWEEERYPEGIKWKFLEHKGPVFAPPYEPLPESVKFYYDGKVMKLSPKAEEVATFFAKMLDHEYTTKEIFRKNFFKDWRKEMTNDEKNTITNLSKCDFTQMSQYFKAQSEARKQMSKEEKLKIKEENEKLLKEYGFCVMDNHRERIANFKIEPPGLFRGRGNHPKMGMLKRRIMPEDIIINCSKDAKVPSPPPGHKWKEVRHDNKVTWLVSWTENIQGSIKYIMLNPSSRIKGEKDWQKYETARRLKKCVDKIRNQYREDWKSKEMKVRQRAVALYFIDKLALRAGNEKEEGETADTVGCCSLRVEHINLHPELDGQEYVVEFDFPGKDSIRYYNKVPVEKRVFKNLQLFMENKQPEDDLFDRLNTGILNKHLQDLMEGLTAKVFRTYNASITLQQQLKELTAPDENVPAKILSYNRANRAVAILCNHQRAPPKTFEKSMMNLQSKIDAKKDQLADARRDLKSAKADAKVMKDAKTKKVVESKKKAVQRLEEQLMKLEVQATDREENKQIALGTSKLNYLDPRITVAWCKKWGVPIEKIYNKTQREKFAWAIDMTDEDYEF

P388 [8] = assay: In vitro inhibitory concentration against murine P388 leukemia cell proliferation; format: functional, cell-based; conditions: Mus musculus; how it was run: as §5
CEM-SS [9] = assay: Compound was tested for anti-HIV activity in HIV -I Lai infected CEM-SS cells.; format: functional, cell-based; conditions: Homo sapiens; how it was run: as §3
CEM-SS [10] = assay: The cytotoxicity was evaluated in HIV -I Lai infected CEM-SS cells.; format: functional; conditions: Homo sapiens; how it was run: as §3
[11] = tested on: DNA topoisomerase 1 (Bos taurus); assay: Compound was tested for anti microbial activity against topoisomerase I.
Bacillus cereus = assay: Compound was tested for antimicrobial activity against a gram-positive bacterium Bacillus cereus; format: functional
How it was run: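 Bacillus cereus ATCC 14579 in Mueller-Hinton broth, pH 7.4, incubated 24 h at 27 °C. Compounds diluted in DMSO over 12 tubes spanning 100 to 0.05 µg/mL. MIC read from the dilution series.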

| Compound | Ratio (P388 [1]) | Selectivity index (CEM-SS [2]) | Whole-cell fluorescence relative to free drug (P388 [3]) | Fraction change (P388 [4]) | Activity (P388 [5]) | Ratio [6] | IC50 (P388CPT5) | MIC [7] | IC50 (P388 [8]) | IC50 (CEM-SS [9]) | CC50 (CEM-SS [10]) | MIC [11] | MIC (Bacillus cereus) |
| --- | --- | --- | --- | --- | --- | --- | --- | --- | --- | --- | --- | --- | --- |
| CO[C@H]1[C@H](O)[C@@H](O)[C@H](n2c3ccc(Br)cc3c3c4c(c5c6cc(Br)ccc6[nH]c5c32)C(=O)OC4=O)O[C@@H]1CO | 8.3 | 1.9 | – | – | – | – | – | – | – | – | – | – | – |
| CO[C@H]1[C@H](O)[C@@H](O)[C@H](n2c3ccccc3c3c4c(c5c6ccccc6[nH]c5c32)C(=O)OC4=O)O[C@@H]1CO | >3.1 | >1.98 SI | – | – | – | – | – | – | – | – | – | – | – |
| CO[C@H]1[C@H](O)[C@@H](O)[C@H](n2c3c(Cl)cccc3c3c4c(c5c6cccc(Cl)c6[nH]c5c32)C(=O)NC4=O)O[C@@H]1CO [REBECCAMYCIN] | 8.5 | 2 SI | 1.29 | 29% | 0.81 | – | – | – | – | – | – | – | – |
| CC[C@@]1(O)C(=O)OCc2c1cc1n(c2=O)Cc2cc3ccccc3nc2-1 [CAMPTOTHECIN] | – | – | – | – | – | 87.5 | 2.8 µM | 86 nM (≈ 0.03 µg/mL) | 32 nM | – | – | – | – |
| CO[C@H]1[C@H](O)[C@@H](O)[C@H](n2c3ccccc3c3c4c(c5c6ccccc6[nH]c5c32)C(=O)N(C)C4=O)O[C@@H]1CO | – | 2 | – | – | – | – | – | – | 670 nM | 4000 nM | 7.9 µM | – | – |
| COC1C(CO)OC(n2c3ccc(Br)cc3c3c4c(c5c6cc(Br)ccc6[nH]c5c32)C(=O)N(C)C4=O)C(O)C1O (configuration not stated) | >3 | 1.3 | 0.46 | 13% | 0.24 | – | > 15 µM | – | 4900 nM | 1170 nM | 1.49 µM | > 15000 nM | > 74 µM |
| COC1C(CO)OC(n2c3ccc(Br)cc3c3c4c(c5c6cc(Br)ccc6[nH]c5c32)C(=O)NC4=O)C(O)C1O (configuration not stated) | >58 | 4.8 | 0.15 | 46% | 0.08 | – | > 15 µM | – | 260 nM | 70 nM | 0.34 µM | 150 nM (≈ 0.0989 µg/mL) | 19 µM (≈ 12.5 µg/mL) |
| CO[C@H]1[C@H](O)[C@@H](O)[C@H](n2c3c(Cl)cccc3c3c4c(c5c6cccc(Cl)c6[nH]c5c32)C(=O)N(C)C4=O)O[C@@H]1CO | – | 1.6 | – | – | – | – | – | – | – | 4900 nM | 8 µM | – | – |
| CO[C@H]1[C@H](O)[C@@H](O)[C@H](n2c3ccccc3c3c4c(c5c6ccccc6[nH]c5c32)C(=O)NC4=O)O[C@@H]1CO | >28 | 5.6 | 0.38 | -26% | 0.33 | – | – | – | – | – | – | – | – |
